The values that follow come from publication PMC3078649 (Molecular pharmaceutics, 2010).

One data set deals with MDCK cell monolayers. The settings on record: shown previously; cited from earlier work.
The subject of data set [1] is intercellular junctions of Caco-2 cell monolayers. Nature of the data set: Inhibition of intercellular junction resealing. Type of data set: cell-based. As to conditions: for Activity in the resealing assay compared to either ADT6 or HAV6: conjugates with aminocaproic acid (cap) linker; for Inhibition of resealing (% TEER difference between 8- and 2-h time points) compared to blank: AP-BL sides of Caco-2 monolayers (Fig. 5); for Inhibition of resealing of intercellular junctions (TEER time course): 0.5 mM peptide, AP-BL sides, conditioned Caco-2 monolayers. The method in brief: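 Caco-2 cells were grown on 3 µm-pore Transwell inserts (50,000 cells/insert) and used on days 15–20. Initial TEER was taken after 1 h at 37 °C in HBSS pH 7.4 (10 mM Hepes, 1% glucose, 2.0 mM CaCl2). Cells were conditioned 2 h in calcium-free medium. Peptide (0.5 or 1.0 mM) in Ca-HBSS was added AP, BL or AP-BL, with blank and unrelated-peptide controls. TEER was read hourly, minus 90 Ω × cm2 background, in triplicate. Inhibition was the TEER change from 2 to 8 h.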

The test system of another data set is Caco-2 cell monolayers. As to the kind of experiment: Peptide stability on Caco-2 cell monolayers. Type of data set: in vitro ADME.
In data set [2] the test system is E-cadherin-mediated adhesion of Caco-2 cells. The settings on record: shown previously; cited from earlier work.
Data set [3] has the same test system. As to the kind of experiment: Homotypic adhesion of Caco-2 single cells to attached cells. Type of data set: cell-based. The settings on record: 250 µM peptide. The method in brief: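 Single Caco-2 cells were released by Ca2+/Mg2+-free EBSS (1 h, 37 °C) and labelled with BCECF-AM. They were added at 5 × 10^4 cells/well to Caco-2 monolayers pretreated 2 h at 37 °C in Ca2+-free EBSS (1 mM Mg2+, 0.1% BSA). Co-incubation with peptide was 2 h at 37 °C. Positive control was anti-E-cadherin antibody DECMA-1 at 1:100. Unbound cells were removed and attached cells lysed; fluorescence was read at ex 485/em 530 nm.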

In data set [4] the test system is blood brain barrier. As to the kind of experiment: In situ rat brain perfusion, 14C-mannitol permeation. Type of data set: in vivo. The settings on record: for Enhancement of 14C-mannitol permeation through the BBB compared to vehicle: 1.0 mM test substance pre-perfused 4 min at 10 ml/min, triplicate. The procedure, abridged: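 Perfusion was 4 min with vehicle (0.5% Tween in sterile saline) or 1.0 or 0.5 mM peptide, then immediately 4 min with 14C-mannitol (10 µCi). Brain radioactivity was measured in triplicate, reported as mean ± SD, and compared with vehicle (p < 0.05).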

Data set [5] concerns blood brain barrier. As to the kind of experiment: In situ rat brain perfusion, [3H. Type of data set: in vivo. The settings on record: 1.0 mM HAV6 first, then daunomycin with 500 µM verapamil; p < 0.001 (Fig. 3 E).
Another data set has as its system EC5 domain of E-cadherin. As to conditions: cited from earlier work.

For Ac-ADTPPV-NH2 [ADT6], the “Enhancement of 14C-mannitol permeation through MDCK cell monolayers” value with MDCK cell monolayers is “enhance ^14C-mannitol through MDCK cell monolayers”.
As for Ac-DTPPV-cap-SHAVSS-NH2, the “Activity in the resealing assay compared to either ADT6 or HAV6” value in data set [1] is “did not show any improved activity”.
Turning to “Ac-HSVSAS-NH2 [HAVscr, reference compound]”, in data set [1] (1.0 mM peptide), the “Inhibition of resealing (% TEER difference between 8- and 2-h time points) compared to blank” value is “could not suppress the resealing”.
Regarding Ac-LFSHAVSSNG-NH2 [HAV10], the “Inhibition of resealing of intercellular junctions (TEER time course)” value in data set [1] is on record as “not at 0.5 mM”. Also, in the data set with Caco-2 cell monolayers (100 µM peptide, apical side of Caco-2 cell monolayers, 8 h incubation), the Peptide concentration remaining is listed as 80%. Moreover, the “Inhibition of homotypic Caco-2 cell adhesion” value in data set [2] is recorded as “inhibit the homotypic Caco-2 cell adhesion”. In the data set with MDCK cell monolayers, the “Enhancement of 14C-mannitol permeation through MDCK cell monolayers” value is “enhance ^14C-mannitol through MDCK cell monolayers”.
As to Ac-NDDGGQFVVT-NH2 [BLG3], in data set [1] (1.0 mM peptide), the “Inhibition of resealing (% TEER difference between 8- and 2-h time points) compared to blank” value is reported as “could not inhibit the resealing”.
For the substance Ac-QDPELPDKNM-NH2 [BLG2], the “Potency in blocking homotypic cell-cell adhesion relative to BLG1 and BLG4” value in data set [3] is “more potent”.
With Ac-QGADTPPVGV-NH2 [ADT10], the “Inhibition of resealing of intercellular junctions (TEER time course)” value in data set [1] is recorded as “still active”. In data set [1] (1.0 mM peptide), the “Inhibition of resealing (% TEER difference between 8- and 2-h time points) compared to blank” value is reported as “significantly suppress the resealing”. In the data set on MDCK cell monolayers, the “Enhancement of 14C-mannitol permeation through MDCK cell monolayers” value is reported as “enhance ^14C-mannitol through MDCK cell monolayers”.
Ac-SHAVSS-NH2 [HAV6]: the “Amount of mannitol delivered to the brain: lowering when HAV6 was lowered from 1.0 mM to 0.5 mM” value in the data set on blood brain barrier [4] (0.5 mM versus 1.0 mM HAV6) was found to be 40%. Moreover, the “Enhancement of 14C-mannitol permeation through the BBB compared to vehicle” value with blood brain barrier [4] is “significantly enhanced”. Moreover, the “Amount of daunomycin in the brain compared to vehicle-treated BBB” value in the data set with blood brain barrier [5] is recorded as “tremendous increase”. Further, the “Metabolic stability on Caco-2 cell monolayer” value with Caco-2 cell monolayers (96-h incubation on Caco-2 cell monolayer) is “metabolically stable”. In the data set with EC5 domain of E-cadherin, the “Binding to the expressed EC5 domain by NMR spectroscopy” value is reported as “bind the expressed EC5 domain”.
Regarding Ac-SHAVSS-cap-ADTPPV-NH2, the “Activity in the resealing assay compared to either ADT6 or HAV6” value in data set [1] is recorded as “did not show any improved activity”.
Take “Ac-SSVAHS-NH2 [HAVrev, reference compound]”: the “Inhibition of resealing (% TEER difference between 8- and 2-h time points) compared to blank” value in data set [1] (1.0 mM peptide) is on record as “could not suppress the resealing”.
As to Ac-TYRIWRDTAN-NH2 [BLG4], the “Rank of inhibitory activity in the resealing assay among BLG peptides” value in data set [1] (1.0 mM peptide, AP-BL sides (Fig. 5)) is “best inhibitory activity”. Besides, the “Inhibition of resealing (% TEER difference between 8- and 2-h time points) compared to blank” value in data set [1] (1.0 mM peptide) is recorded as “significantly suppress the resealing”. In the data set on EC5 domain of E-cadherin, the “Binding to the expressed EC5 domain by NMR spectroscopy” value is “bind the expressed EC5 domain”.
In the case of EATDSG [LABL6, reference compound], the “Enhancement of 14C-mannitol permeation through the BBB compared to vehicle” value with blood brain barrier [4] was “did not enhance”.
